Marks after values point to notes of the source that are not given here.

For data set [1], the system named is FHC. Briefly: Cytotoxicity assay. It counts as cell-based, human. Particulars: 72 h.
Data set [2] has as its system HCT116. Briefly: Cytotoxicity assay. It counts as cell-based, human.
The test system of data set [3] is RKO. The data set can be described thus: Cytotoxicity assay. Particulars: 72 h. It counts as cell-based, human.
Data set [4] has as its system LS174T. Briefly: Cytotoxicity assay. It counts as cell-based, human. Particulars: 72 h.
Data set [5] concerns LoVo. Briefly: Cytotoxicity assay. It counts as cell-based, human. The following applies: 72 h.
Data set [6] relates to Colo205. The data set can be described thus: Cytotoxicity assay. It counts as cell-based, human.
For data set [7], the system named is DLD-1. Briefly: Cytotoxicity assay. It counts as cell-based, human.
Data set [8] concerns HT-29. Briefly: Cytotoxicity assay. It counts as cell-based, human.
The test system of data set [9] is SW620. The data set can be described thus: Cytotoxicity assay. It counts as cell-based, human.
Data set [10] concerns RKO-E6. The data set can be described thus: Cytotoxicity assay. Particulars: RKO-E6 (p53-KO), 72 h. It counts as cell-based, human.
Data set [11] deals with H3347. The data set can be described thus: Cytotoxicity assay. It counts as cell-based, human. Particulars: H3347, 72 h.
The test system of data set [12] is HexA-rev and HexB-rev fragments. The data set can be described thus: Guanine-N7 alkylation, Maxam-Gilbert method. It counts as binding. Particulars: 3'-end-labeled DNA, 37°C, 2 h, pH 7.4. Summed up: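 Sixty-four symmetrical hexanucleotide fragments (HexA-rev, HexB-rev) were 3′-end-labelled, gel-purified on polyacrylamide, and reacted with the test compound. Guanine-N7 alkylation sites were mapped by the Maxam-Gilbert method. A weighted consensus sequence logo was generated with Seq2Logo 3.4.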

The test system of data set [13] is Caco-2. Briefly: Cytotoxicity assay. It counts as cell-based. The following applies: Homo sapiens, Caco-2, 72 h.
The test system of data set [14] is RKO cells. Briefly: Comet and modified comet assays. It counts as cell-based, human. The following applies: 24 h, SL-1 0.75 μM, 5-FU […], alone or combined. An outline of the steps:
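RKO cells were exposed to the test compound and/or 5-FU for 24 h and then processed by comet assay. The read-out was tail moment, reported as means ± SD (n = 3) and compared by Student's t test. Synergy on tail moment was expressed as a combination index (CI).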

The test system of data set [15] is RKO cells. Briefly: Annexin V staining assay. It counts as cell-based, human.
Data set [16] can be described thus: Toxicology examination: complete blood counts. It counts as in vivo. The following applies: ICR mice, 5-FU 50 mg/kg i.p., SL-1 30, oxaliplatin 7.5, cisplatin 7.5 mg/kg i.v.
The nature of data set [17]: Toxicology examination: serum biochemistry. It counts as in vivo. Particulars: ICR mice, 5-FU 50 mg/kg i.p., SL-1 30, oxaliplatin 7.5, cisplatin 7.5 mg/kg i.v.
Where [18] appears, read: FHC normal fetal colonic epithelial cells.

Broadly, the IC50 is the concentration at which inhibition is half-maximal. `N.N.[Cl][Pt][Cl]` [Cisplatin, cisplatin]: the IC50 in [1] (setting [18]) amounted to 21 ± 2.03 µM; in [2] (HCT116 (p53-WT), 72 h), 3.42 ± 0.36 µM; in data set [3] (RKO (p53-WT)), 26.3 ± 3.28 µM; in data set [4] (LS174T (p53-WT)), 8.48 ± 2.74 µM; in data set [5] (LoVo (p53-WT)), 6.38 ± 2.18 µM; in [6] (Colo205 (p53-WT), 72 h) it was 11.1 ± 1.27 µM. Further, the IC50 in [7] (DLD-1 (p53-MT), 72 h) came to 29.6 ± 6.42 µM; in [8] (HT-29 (p53-MT), 72 h), 5.99 ± 1.22 µM; in data set [9] (SW620 (p53-MT), 72 h), 0.91 ± 0.27 µM; in data set [10], 24.8 ± 7.71 µM; in data set [11] it was 12.2 ± 0.64 µM.
In the case of `CN(C)CCNC(=O)c1cccc(NC(=O)Nc2ccc(N(CCCl)CCCl)cc2)c1.Cl` [BO-1055], the “consensus sequence / binding pattern of guanine-N7 alkylation” value in data set [12] is “no distinct binding sequence”.
As to `Cc1ccc(Nc2c3ccccc3nc3c(C)cccc23)cc1NC(=O)Nc1ccc(N(CCCl)CCCl)cc1` [BO-1051], in [12], the “consensus sequence / binding pattern of guanine-N7 alkylation” value was “no distinct binding sequence”.
As for `O=c1[nH]cc(F)c(=O)[nH]1` [5-FU, 5-fluorouracil], the concentration for half-maximal inhibition (IC50) in data set [1] (Homo sapiens, FHC) was 21.9 ± 2.49 µM. Besides, the concentration for half-maximal inhibition (IC50) in data set [2] (Homo sapiens, HCT-116, 72 h) was 2.88 ± 0.33 µM. For the same compound, in [3] (Homo sapiens, RKO), the half-maximal inhibitory concentration (IC50) is 6.15 ± 1.63 µM. Further, the half-maximal inhibitory concentration (IC50) in data set [4] (Homo sapiens, LS174T) came to 18.6 ± 0.26 µM. Also, in data set [5] (Homo sapiens, LoVo), the IC50 came out at 25.8 ± 0.74 µM. Further, the IC50 in data set [6] (Homo sapiens, COLO 205, 72 h) was determined as 6.8 ± 3.05 µM. Also, half-maximal inhibition in data set [7] (Homo sapiens, DLD-1, 72 h) (IC50) required 16.9 ± 5.3 µM. In data set [8] (Homo sapiens, HT-29, 72 h), this compound gave an IC50 of 2.27 ± 0.41 µM. The compound also returned a 50% inhibitory concentration (IC50) in data set [9] (Homo sapiens, SW-620, 72 h) of 18.5 ± 4.05 µM. In data set [13], the IC50 is more than 50 µM. This compound came in with an IC50 in data set [11] (Homo sapiens) of 5.89 ± 0.5 µM. Moreover, the tail moment in data set [14] is recorded as 3.9 ± 0.4 μm. In data set [15], the “mode of cell death” value was “mainly caused necrotic cell death”. In addition, in data set [16] (2 days), the BASO was 0.01 ± 0.01 10^9/l, the EO is 0.06 ± 0.01* 10^9/l, the HCT is 27.94 ± 3.75 % and the HGB turned out to be 10.58 ± 2.62 g/dL. Moreover, in [16] (2 days), the LYMPH is 4.22 ± 0.45 10^9/l, the MCH was found to be 14.94 ± 3.04 pg, the MCHC amounted to 27.50 ± 4.71 g/dL and the MCV stood at 57.06 ± 3.75 fL. In data set [16] (2 days), the MONO is recorded as 0.02 ± 0.01 10^9/l, the NEUT is 0.78 ± 0.40 10^9/l, the PLT is reported as 873.00 ± 141.40** 10^9/l and the RBC was 4.98 ± 1.72* 10^12/l. In addition, the WBC in data set [16] (2 days) is recorded as 5.09 ± 0.23 10^9/l. Moreover, in [16] (14 days), the BASO is given as 0.01 ± 0.01 10^9/l, the EO is on record as 0.08 ± 0.01*** 10^9/l, the HCT was 45.53 ± 1.61 % and the HGB was found to be 13.08 ± 0.25 g/dL. In addition, in [16] (14 days), the LYMPH is reported as 2.62 ± 0.94 10^9/l, the MCH amounted to 16.25 ± 0.35 pg, the MCHC was found to be 28.73 ± 0.48 g/dL and the MCV was 56.48 ± 1.73 fL. In data set [16] (14 days), the MONO was 0.06 ± 0.10 10^9/l, the NEUT is reported as 0.64 ± 0.17 10^9/l, the PLT is 745.75 ± 116.31* 10^9/l and the RBC is reported as 8.06 ± 0.24*** 10^12/l. Further, the WBC in data set [16] (14 days) is 3.40 ± 1.21 10^9/l. Moreover, in data set [17] (2 days), the ALP turned out to be 359.25 ± 72.22 U/l, the ALT came out at 23.25 ± 4.97 U/l, the AST was found to be 63.50 ± 13.24 U/l and the BUN is 23.65 ± 1.50 mg/dL. In [17] (2 days), this compound showed a CRE of 0.23 ± 0.1 mg/dL and a GLU of 577.25 ± 36.55 mg/dL. In [17] (14 days), this compound displayed an ALP of 177.50 ± 119.69 U/l, a BUN of 22.20 ± 3.42 mg/dL, a CRE of 0.25 ± 0.10 mg/dL and a GLU of 244.00 ± 86.63 mg/dL. In data set [17] (14 days), the GOT/AST is on record as 53.00 ± 3.56 U/l and the GPT/ALT is listed as 46.50 ± 7.85 U/l.
For the compound `O=C1[O][Pt]2([NH][C@@H]3CCCC[C@H]3[NH]2)[O]C1=O` [Oxaliplatin, oxaliplatin], the IC50 in [1] (setting [18]) is 19.7 ± 2.21 µM; in data set [2] (HCT116 (p53-WT), 72 h), 1.78 ± 0.11 µM; in [3] (RKO (p53-WT)), 0.62 ± 0.02 µM; in data set [4] (LS174T (p53-WT)), more than 50 µM; in data set [5] (LoVo (p53-WT)), 1.65 ± 0.21 µM; in [6] (Colo205 (p53-WT), 72 h), 2.26 ± 0.78 µM. In addition, the IC50 in data set [7] (DLD-1 (p53-MT), 72 h) turned out to be 1.62 ± 0.06 µM; in data set [8] (HT-29 (p53-MT), 72 h), 1.92 ± 0.81 µM; in [9] (SW620 (p53-MT), 72 h), 7.62 ± 3.12 µM; in data set [10] it was 10.3 ± 3.39 µM; in data set [11], 2.55 ± 0.73 µM. Besides, the ALP in data set [17] (2 days) turned out to be 498.33 ± 63.91 U/l; in data set [17] (14 days) it was 245.5 ± 35.07 U/l. This compound also displayed an ALT in [17] (2 days) of 28.00 ± 1.73 U/l. Also, the AST in [17] (2 days) came out at 76.67 ± 16.47 U/l. Besides, the BUN stood at 20.27 ± 3.32 mg/dL in data set [17] (2 days) and 21.35 ± 5.07 mg/dL in data set [17] (14 days). In addition, the CRE in [17] (2 days) was 0.27 ± 0.06 mg/dL; in data set [17] (14 days) it was 0.13 ± 0.05 mg/dL. Further, the figures for the GLU in data set [17] (2 days) and in data set [17] (14 days) were 153.67 ± 88.22 mg/dL and 268.25 ± 61.43 mg/dL, respectively. In data set [17] (14 days), this compound returned a GOT/AST of 47.25 ± 7.13 U/l. The compound further registered a GPT/ALT in [17] (14 days) of 29.50 ± 5.74 U/l.
Consider `CCc1c2c(nc3ccc(OC(=O)N4CCC(N5CCCCC5)CC4)cc13)-c1cc3c(c(=O)n1C2)COC(=O)[C@]3(O)CC` [Irinotecan, irinotecan], for which the IC50 is more than 100 µM in [1] (Homo sapiens, FHC); 1.38 ± 0.49 µM in data set [2] (Homo sapiens, HCT-116, 72 h); 2.63 ± 1.05 µM in [3] (Homo sapiens, RKO); 1.36 ± 0.33 µM in data set [4] (Homo sapiens, LS174T); 9.69 ± 1.68 µM in data set [5] (Homo sapiens, LoVo); 2.49 ± 0.48 µM in [6] (Homo sapiens, COLO 205, 72 h). Moreover, the IC50 turned out to be 1.72 ± 0.35 µM in data set [7] (Homo sapiens, DLD-1, 72 h); 4.19 ± 0.29 µM in data set [8] (Homo sapiens, HT-29, 72 h); 0.32 ± 0.1 µM in [9] (Homo sapiens, SW-620, 72 h); 21.3 ± 7.34 µM in [13]; 2.93 ± 0.68 µM in data set [11] (Homo sapiens).
